≈ marks a conversion by molar mass, not a printed value.
Experiments:
Type in all cases: functional
Staphylococcus aureus = test: Antimicrobial activity against Staphylococcus aureus after 24 hrs by agar dilution technique
Summary of the method: (§1)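 Suspensions of E. coli, B. subtilis and Staphylococcus aureus were prepared at about 10⁵–10⁶ CFU/well, and test compounds were applied to the wells over a concentration range. MIC was taken as the lowest concentration with no apparent growth, disregarding a single colony or a faint haze from the inoculum.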

Bacillus subtilis = test: Antimicrobial activity against Bacillus subtilis after 24 hrs by agar dilution technique; summary of the method: as §1
Escherichia coli = test: Antimicrobial activity against Escherichia coli after 24 hrs by agar dilution technique; summary of the method: as §1
[1] = Antioxidant activity assessed as superoxide radical scavenging activity measured as formazone formation by spectrophotometry relative to control; design: concentration or dose not given beside the values
Summary of the method: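 NADH–NBT–PMS superoxide-generating mixture in 0.1 M phosphate buffer, pH 7.4, with reagents made up in buffer. Sample was added from a 1 mM DMSO solution. The reaction ran at room temperature, and superoxide formation was followed as blue formazan absorbance at 560 nm. Lower absorbance was read as higher scavenging.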

Row | Structure (SMILES) | MIC (Staphylococcus aureus) [µg/mL] | MIC (Bacillus subtilis) [µg/mL] | MIC (Escherichia coli) [µg/mL] | Activity [1] [%]
1 | CCCOC(=O)c1cc(O)c(O)c(O)c1 | – | – | – | 91.3
2 | Cc1c2c(nn1CC(=O)N/N=C/c1ccc([N+](=O)[O-])cc1)-c1ccccc1S(=O)(=O)N2C | > 200 | > 200 | > 200 | 23.7
3 | Cc1c2c(nn1CC(=O)N/N=C/c1ccc(Cl)cc1Cl)-c1ccccc1S(=O)(=O)N2C | > 200 | > 200 | > 200 | 48.7
4 | Cc1c2c(nn1CC(=O)N/N=C/c1ccccc1[N+](=O)[O-])-c1ccccc1S(=O)(=O)N2C | > 200 | > 200 | > 200 | 28.8
5 | COc1cccc(/C=N/NC(=O)Cn2nc3c(c2C)N(C)S(=O)(=O)c2ccccc2-3)c1 | > 200 | 69 (≈ 157 µM) | 23 (≈ 52.3 µM) | 44.9
6 | CCOc1cc(/C=N/NC(=O)Cn2nc3c(c2C)N(C)S(=O)(=O)c2ccccc2-3)ccc1O | > 200 | 47 (≈ 100 µM) | 11 (≈ 23.4 µM) | 71.1
7 | CN(C)[C@@H]1C(O)=C(C(N)=O)C(=O)[C@@]2(O)C(O)=C3C(=O)c4c(O)cccc4[C@@](C)(O)[C@H]3C[C@@H]12 [TETRACYCLINE] | 0.78 (≈ 1.76 µM) | 0.35 (≈ 0.788 µM) | 0.25 (≈ 0.563 µM) | –
8 | Cc1c2c(nn1CC(=O)N/N=C/c1ccccc1Cl)-c1ccccc1S(=O)(=O)N2C | > 200 | > 200 | > 200 | 44.2
9 | Cc1c2c(nn1CC(=O)N/N=C/c1ccccc1)-c1ccccc1S(=O)(=O)N2C | > 200 | > 200 | 69 (≈ 169 µM) | 33.9
10 | Cc1c2c(nn1CC(=O)N/N=C/c1cccs1)-c1ccccc1S(=O)(=O)N2C | 55 (≈ 132 µM) | 77 (≈ 185 µM) | 23 (≈ 55.4 µM) | 14.6
11 | Cc1c2c(nn1CC(=O)N/N=C/c1ccsc1)-c1ccccc1S(=O)(=O)N2C | 61 (≈ 147 µM) | 82 (≈ 197 µM) | 24 (≈ 57.8 µM) | 16.5

Further lines, with some results ahead:

Row | MIC (Staphylococcus aureus) [µg/mL] | MIC (Bacillus subtilis) [µg/mL] | MIC (Escherichia coli) [µg/mL] | Structure (SMILES) | Activity [1] [%]
12 | > 200 | > 200 | 17 (≈ 36.2 µM) | COc1ccc(/C=N/NC(=O)Cn2nc3c(c2C)N(C)S(=O)(=O)c2ccccc2-3)c(OC)c1 | 53.1
13 | > 200 | > 200 | > 200 | Cc1c2c(nn1CC(=O)N/N=C/c1cccc([N+](=O)[O-])c1)-c1ccccc1S(=O)(=O)N2C | 52.2
14 | > 200 | > 200 | > 200 | Cc1c2c(nn1CC(=O)N/N=C/c1ccc(Cl)cc1)-c1ccccc1S(=O)(=O)N2C | 23.3
15 | > 200 | 95 (≈ 231 µM) | 27 (≈ 65.8 µM) | Cc1c2c(nn1CC(=O)N/N=C/c1cccnc1)-c1ccccc1S(=O)(=O)N2C | 25.1
16 | > 200 | > 200 | > 200 | Cc1c2c(nn1CC(=O)N/N=C/c1ccc(F)cc1)-c1ccccc1S(=O)(=O)N2C | 17.4
17 | > 200 | 39 (≈ 88.3 µM) | 5 (≈ 11.3 µM) | Cc1c2c(nn1CC(=O)N/N=C/c1ccc(O)cc1O)-c1ccccc1S(=O)(=O)N2C | 98.3
18 | > 200 | 88 (≈ 214 µM) | 28 (≈ 68.2 µM) | Cc1c2c(nn1CC(=O)N/N=C/c1ccccn1)-c1ccccc1S(=O)(=O)N2C | 24
19 | > 200 | > 200 | > 200 | Cc1c2c(nn1CC(=O)N/N=C/c1ccc(Cl)c(Cl)c1)-c1ccccc1S(=O)(=O)N2C | 51.5

— ChEMBL document CHEMBL1154746, “Anti-oxidant and anti-bacterial activities of novel N'-arylmethylidene-2-(3, 4-dimethyl-5, 5-dioxidopyrazolo[4,3-c][1,2]benzothiazin-2(4H)-yl) acetohydrazides” (2010)
